Where “and” joins values, the source holds several entries; their conditions need not be identical. Equal entries are not always repeated.
Tested on: HEK-293T
Assay: Multiplex assay against HEK293T
Assay type: toxicity, cell-based
Conditions: human
Outline: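 Compound was added to live cells that had been stained at seeding with Hoechst33342, BioTracker Green Microtubule Cytoskeleton Dye, MitoTracker Red and Annexin V Alexa Fluor 680, and imaging followed on a CQ1 microscope at 37°C and 5% CO2. CellPathfinder machine-learning gating divided cells into Hoechst high-intensity objects or normal cells, normal cells into healthy, pyknosed or fragmented nuclei, and pyknosed cells into mitotic or apoptotic. Tubulin, mitochondrial-mass and membrane-permeability phenotypes are per cents of healthy-nucleus cells.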

[1] = 12 h, 1 µM, compound concentration 1 uM
[2] = 12 h, 10 µM, compound concentration 10 uM
[3] = 24 h, 1 µM, compound concentration 1 uM
[4] = 24 h, 10 µM, compound concentration 10 uM
[5] = 48 h, 1 µM, compound concentration 1 uM
[6] = 48 h, 10 µM, compound concentration 10 uM

Structure (SMILES): O=c1cccc2n1C[C@@H]1CNC[C@H]2C1 [CYTISINICLINE]
- Population Apoptotic (%) [1]: 13.38% and 21.1%
- Population Fragmented Nuclei (%) [1]: 1.29% and 6.54%
- Population Healthy Nuclei (%) [1]: 52.75% and 22.22%
- Population Hoechst High Intensity Objects (%) [1]: 0.64% and 0%
- Population Membrane Permeable-Phenotype (%) [1]: 0.61% and 0%
- Population Mitochondria Different-Phenotype (%) [1]: 39.26% and 17.65%
- Population Mitotic Cells (%) [1]: 86.62% and 78.9%
- Population Normal (%) [1]: 99.36% and 100%
- Population Pyknosed Nuclei (%) [1]: 45.95% and 71.24%
- Total Cell Count [1]: 311 and 153
- Population Apoptotic (%) [2]: 15.45% and 10.14%
- Population Fragmented Nuclei (%) [2]: 3.17% and 4.62%
- Population Hoechst High Intensity Objects (%) [2]: 0%
- Population Membrane Permeable-Phenotype (%) [2]: 0.66% and 0%
- Population Mitochondria Different-Phenotype (%) [2]: 17.11% and 7.41%
- Population Mitotic Cells (%) [2]: 84.55% and 89.86%
- Population Normal (%) [2]: 100%
- Population Pyknosed Nuclei (%) [2]: 43.31% and 79.77%
- Total Cell Count [2]: 284 and 173
- Population Apoptotic (%) [3]: 15.52% and 25.56%
- Population Fragmented Nuclei (%) [3]: 1.39% and 3.33%
- Population Healthy Nuclei (%) [3]: 75.5% and 36.67%
- Population Hoechst High Intensity Objects (%) [3]: 0.2% and 0%
- Population Membrane Permeable-Phenotype (%) [3]: 1.32% and 5.45%
- Population Mitochondria Different-Phenotype (%) [3]: 17.41% and 14.55%
- Population Mitotic Cells (%) [3]: 84.48% and 74.44%
- Population Normal (%) [3]: 99.8% and 100%
- Population Pyknosed Nuclei (%) [3]: 23.11% and 60%
- Population Tubulin-Different-Phenotype (%) [3]: 11.08% and 16.36%
- Population Apoptotic (%) [4]: 18.82% and 14.41%
- Population Fragmented Nuclei (%) [4]: 2.13% and 5.14%
- Population Healthy Nuclei (%) [4]: 81.43% and 42.99%
- Population Hoechst High Intensity Objects (%) [4]: 0%
- Population Membrane Permeable-Phenotype (%) [4]: 0.24% and 0%
- Population Mitochondria Different-Phenotype (%) [4]: 15.44% and 7.61%
- Population Mitotic Cells (%) [4]: 81.18% and 85.59%
- Population Normal (%) [4]: 100%
- Population Tubulin-Different-Phenotype (%) [4]: 7.6% and 1.09%
- Total Cell Count [4]: 517 and 214
- Population Fragmented Nuclei (%) [5]: 2.45% and 3.98%
- Population Healthy Nuclei (%) [5]: 88.37% and 61.69%
- Population Hoechst High Intensity Objects (%) [5]: 0%
- Population Membrane Permeable-Phenotype (%) [5]: 2.27% and 1.61%
- Population Mitochondria Different-Phenotype (%) [5]: 16.42% and 20.97%
- Population Mitotic Cells (%) [5]: 94.29% and 66.67%
- Population Normal (%) [5]: 100%
- Population Apoptotic (%) [6]: 9.77% and 19.7%
- Population Fragmented Nuclei (%) [6]: 5.36% and 2.25%
- Population Healthy Nuclei (%) [6]: 85.61% and 79.15%
- Population Hoechst High Intensity Objects (%) [6]: 0.14% and 0%
- Population Membrane Permeable-Phenotype (%) [6]: 5.39% and 1.78%
- Population Mitochondria Different-Phenotype (%) [6]: 8.88% and 16.01%
- Population Mitotic Cells (%) [6]: 90.23% and 80.3%
- Population Normal (%) [6]: 99.86% and 100%
- Population Pyknosed Nuclei (%) [6]: 9.03% and 18.59%

Structure (SMILES): C[C@@H]1C[C@H]2[C@@H]3CCC4=CC(=O)C=C[C@]4(C)[C@@]3(F)[C@@H](O)C[C@]2(C)[C@@]1(O)C(=O)CO [DEXAMETHASONE]
- Population Apoptotic (%) [1]: 37% and 53%
- Population Fragmented Nuclei (%) [1]: 8% and 7%
- Population Healthy Nuclei (%) [1]: 78% and 80%
- Population Hoechst High Intensity Objects (%) [1]: 2% and 8%
- Population Membrane Permeable-Phenotype (%) [1]: 1% and 0%
- Population Mitochondria Different-Phenotype (%) [1]: 45% and 62%
- Population Mitotic Cells (%) [1]: 62% and 46%
- Population Normal (%) [1]: 97% and 91%
- Population Pyknosed Nuclei (%) [1]: 12%
- Population Tubulin-Different-Phenotype (%) [1]: 24% and 26%
- Total Cell Count [1]: 420 and 372
- Population Apoptotic (%) [2]: 37% and 44%
- Population Fragmented Nuclei (%) [2]: 7% and 5%
- Population Healthy Nuclei (%) [2]: 79% and 81%
- Population Hoechst High Intensity Objects (%) [2]: 6% and 14%
- Population Membrane Permeable-Phenotype (%) [2]: 0%
- Population Mitochondria Different-Phenotype (%) [2]: 44% and 69%
- Population Mitotic Cells (%) [2]: 62% and 55%
- Population Normal (%) [2]: 93% and 85%
- Population Pyknosed Nuclei (%) [2]: 13%
- Population Tubulin-Different-Phenotype (%) [2]: 33% and 39%
- Total Cell Count [2]: 374 and 436
- Population Apoptotic (%) [3]: 31% and 42%
- Population Fragmented Nuclei (%) [3]: 9% and 12%
- Population Healthy Nuclei (%) [3]: 78% and 79%
- Population Hoechst High Intensity Objects (%) [3]: 4% and 7%
- Population Membrane Permeable-Phenotype (%) [3]: 0%
- Population Mitochondria Different-Phenotype (%) [3]: 30% and 45%
- Population Mitotic Cells (%) [3]: 68% and 57%
- Population Normal (%) [3]: 95% and 92%
- Population Pyknosed Nuclei (%) [3]: 12% and 8%
- Population Tubulin-Different-Phenotype (%) [3]: 17%
- Total Cell Count [3]: 569 and 499
- Population Apoptotic (%) [4]: 36% and 44%
- Population Fragmented Nuclei (%) [4]: 8% and 9%
- Population Healthy Nuclei (%) [4]: 74% and 79%
- Population Hoechst High Intensity Objects (%) [4]: 6% and 15%
- Population Membrane Permeable-Phenotype (%) [4]: 0%
- Population Mitochondria Different-Phenotype (%) [4]: 30% and 43%
- Population Mitotic Cells (%) [4]: 63% and 56%
- Population Normal (%) [4]: 93% and 84%
- Population Pyknosed Nuclei (%) [4]: 16% and 11%
- Population Tubulin-Different-Phenotype (%) [4]: 29% and 22%
- Total Cell Count [4]: 453 and 513
- Population Apoptotic (%) [5]: 30% and 27%
- Population Fragmented Nuclei (%) [5]: 15%
- Population Healthy Nuclei (%) [5]: 77% and 78%
- Population Hoechst High Intensity Objects (%) [5]: 1% and 3%
- Population Membrane Permeable-Phenotype (%) [5]: 1% and 0%
- Population Mitochondria Different-Phenotype (%) [5]: 18% and 27%
- Population Mitotic Cells (%) [5]: 69% and 72%
- Population Normal (%) [5]: 98% and 96%
- Population Pyknosed Nuclei (%) [5]: 7% and 6%
- Population Tubulin-Different-Phenotype (%) [5]: 12% and 15%
- Total Cell Count [5]: 915 and 685
- Population Apoptotic (%) [6]: 25% and 50%
- Population Fragmented Nuclei (%) [6]: 15% and 16%
- Population Healthy Nuclei (%) [6]: 76%
- Population Hoechst High Intensity Objects (%) [6]: 3% and 6%
- Population Membrane Permeable-Phenotype (%) [6]: 0%
- Population Mitochondria Different-Phenotype (%) [6]: 18% and 28%
- Population Mitotic Cells (%) [6]: 75% and 49%
- Population Normal (%) [6]: 96% and 93%
- Population Pyknosed Nuclei (%) [6]: 7%
- Population Tubulin-Different-Phenotype (%) [6]: 14% and 19%
- Total Cell Count [6]: 760 and 756

Source: ChEMBL document CHEMBL5724801, “EUbOPEN Chemogenomics Library - Multiplex” (2024)
